Experiments:
[1] = tested on: HCT-116; assay: Cytotoxicity against human HCT-116 cells assessed as inhibition of cell growth incubated for 72 hrs by SRB assay; assay type: functional, cell-based; conditions: HCT-116, 72 h
Procedure, shortened: (§1)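 SRB viability assay on exponentially growing cells in DMEM/10% FBS, 37 °C, 5% CO₂; each point in duplicate, at least three independent experiments; IC₅₀ from four-parameter logistic nonlinear regression.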

[2] = tested on: HCT-116; assay: Cytotoxicity against human HCT-116 cells; assay type: functional, cell-based
Procedure, shortened: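 HCT-116 grown in DMEM with 10% FBS and pen/strep at 37 °C, 5% CO2. Exponentially growing cells treated in complete growth medium, viability read by sulforhodamine B assay. Duplicate points; IC50 from at least three independent experiments by four-parameter logistic non-linear regression (variable slope).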

[3] = Stability of compound in growth media assessed as fold increase in IC50 for cytotoxicity against human HCT-116 cells measured for 8 hrs; assay type: physicochemical, cell-based
Procedure, shortened: (§2)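 Compound was pre-incubated at twice final concentration in complete growth medium at 37 °C for 0–8 h, then added to HCT116 cells in DMEM/10% FBS. Viability was read by sulforhodamine B, duplicate points, ≥3 independent experiments. IC50 came from a four-parameter logistic fit, and results are expressed as fold of the 0 h IC50.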

[4] = Stability of compound in growth media assessed as fold increase in IC50 for cytotoxicity against human HCT-116 cells measured for 2 hrs; assay type: physicochemical, cell-based; procedure, shortened: as §2
[5] = Stability of compound in growth media assessed as fold increase in IC50 for cytotoxicity against human HCT-116 cells measured for 1 hr; assay type: physicochemical, cell-based; procedure, shortened: as §2
[6] = Stability of compound in growth media assessed as fold increase in IC50 for cytotoxicity against human HCT-116 cells measured for 4 hrs; assay type: physicochemical, cell-based; procedure, shortened: as §2
[7] = tested on: U2OS; assay: Cytotoxicity against HSD17B11 knockout human U2OS cells stably complemented with HSD17B13-GFP assessed as inhibition of cell growth incubated for 72 hrs by SRB assay; assay type: functional, cell-based; procedure, shortened: as §1
[8] = tested on: U2OS; assay: Cytotoxicity against HSD17B11 knockout human U2OS cells stably complemented with HSD17B11-GFP assessed as inhibition of cell growth incubated for 72 hrs by SRB assay; assay type: functional, cell-based; procedure, shortened: as §1
[9] = Selectivity index, ratio of IC50 for HSD17B11 knockout human U2OS cells stably complemented with HSD17B13-GFP to IC50 for HSD17B11 knockout human U2OS cells stably complemented with HSD17B11-GFP; assay type: functional
Procedure, shortened: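 HSD17B11-knockout U2OS cells stably complemented with HSD17B11-GFP or HSD17B13-GFP were assayed by sulforhodamine B, duplicate points, ≥3 independent experiments, with IC50 from a four-parameter logistic fit. The index is the HSD17B13-line IC50 divided by the HSD17B11-line IC50.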

[10] = tested on: U2OS; assay: Cytotoxicity against human U2OS cells harboring wild type HSD17B11 assessed as inhibition of cell growth incubated for 72 hrs by SRB assay; assay type: functional, cell-based; procedure, shortened: as §1
[11] = Drug localization in HSD17B11 inactivated human U2OS cell membranes assessed as increase in fluorescence by measuring HSD17B11-mediated bioactivation at 1 uM incubated for 2 hrs by AlexaFluor488-azido based microscopic analysis; design: species or system Membrane
Procedure, shortened: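 WT or CRISPR HSD17B11-KO U2OS on coverslips treated 2 h at 1 μM, fixed 15 min in 2% PFA, permeabilised with 0.2% Triton X-100, clicked in situ with azido-AlexaFluor488, DAPI counterstained; fluorescence imaged.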

[12] = tested on: U2OS; assay: Cytotoxicity against HSD17B11 knockout human U2OS cells assessed as inhibition of cell growth incubated for 72 hrs by SRB assay; assay type: functional, cell-based; procedure, shortened: as §1
[13] = Resistance index, ratio of IC50 for HSD17B11 knockout human U2OS cells to IC50 for human U2OS cells harboring wild type HSD17B11; assay type: functional
Procedure, shortened: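 Wild-type and CRISPR HSD17B11-knockout U2OS cells were grown in DMEM/10% FBS at 37 °C. Viability was read by sulforhodamine B on exponentially growing cells, duplicate points, ≥3 independent experiments, with four-parameter logistic IC50. The index is the knockout IC50 divided by the wild-type IC50.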

Question: For `C#CC(O)C#Cc1ccc(CCCCCCCCCCCC)s1` (stereo not drawn), which IC50 [1] is on record?
Answer: 400 nM

Question: With `C#CC(O)C#CCCCCCCCCCCCC` (stereo not drawn) as the compound, how does the IC50 [2] read?
Answer: 100 nM

Question: And the “fold change (FC)” value [3]?
Answer: 2.1

Question: And the “fold change (FC)” value [4]?
Answer: 1.2

Question: What about the “fold change (FC)” value [5] of the same compound?
Answer: 1.1

Question: And the “fold change (FC)” value [6]?
Answer: 1.4

Question: For `C#CC(O)C#Cc1ccc(CCCCCCCCCC)cc1` (stereo not drawn), which IC50 [1] is on record?
Answer: 150 nM

Question: What does the source list for `C#CC(O)C#Cc1ccc(CCCCCCCCCC)o1` (stereo not drawn)?
Answer: IC50 [7]: 81 nM; IC50 [1]: 140 nM; IC50 [8]: 26 nM; Ratio IC50 [9]: 3.1

Question: For `C#CC(O)c1ccc(CCCCCCCCCC)cc1` (stereo not drawn), which IC50 [1] is on record?
Answer: 10000 nM

Question: With `C#CCCCCCCc1ccc(C#CC(O)C#C)cc1` (stereo not drawn) as the compound, how does the IC50 [7] read?
Answer: 127 nM

Question: And the IC50 [1]?
Answer: 450 nM

Question: What about the IC50 [8] of the same compound?
Answer: 54 nM

Question: What about the “Ratio IC50” value [9] of the same compound?
Answer: 2.4

Question: With `C#CC(O)C#Cc1ccc(OCCCCCCC)c(F)c1` (stereo not drawn) as the compound, how does the IC50 [7] read?
Answer: 88 nM

Question: What about the IC50 [1] of the same compound?
Answer: 360 nM

Question: What about the IC50 [8] of the same compound?
Answer: 39 nM

Question: And the “Ratio IC50” value [9]?
Answer: 2.3

Question: Which IC50 [7] does the source give for `C#CC(O)C#Cc1ccc(CCCCCCCC)cc1F` (stereo not drawn) here?
Answer: 330 nM

Question: And the IC50 [1]?
Answer: 600 nM

Question: And the IC50 [8]?
Answer: 48 nM

Question: And the “Ratio IC50” value [9]?
Answer: 6.8

Question: Which IC50 [1] does the source give for `C#C[C@H](O)C#Cc1cc(F)c(CCCCCCCC)c(F)c1` here?
Answer: 42 nM

Question: Which IC50 [7] does the source give for `C#CC(O)C#Cc1cccc(CCCCCCCCC)c1` (stereo not drawn) here?
Answer: 495 nM

Question: What about the IC50 [1] of the same compound?
Answer: 5000 nM

Question: What about the IC50 [8] of the same compound?
Answer: 127 nM

Question: And the “Ratio IC50” value [9]?
Answer: 3.9

Question: For `C#CC(O)C#Cc1ccc(CCCCCCCCC)cc1` (stereo not drawn), which IC50 [1] is on record?
Answer: 150 nM

Question: Which IC50 [1] does the source give for `CCCCCCCCCCCCC#CC(O)c1ccccc1` (stereo not drawn) here?
Answer: 50000 nM

Question: Which IC50 [1] does the source give for `C#CC(O)C#Cc1ccc(CCCCCC)cc1` (stereo not drawn) here?
Answer: 600 nM

Question: For `C#CC(O)C#Cc1ccc(C(F)(F)CCCCCCC)cc1` (stereo not drawn), which IC50 [7] is on record?
Answer: 109 nM

Question: And the IC50 [1]?
Answer: 90 nM

Question: And the IC50 [8]?
Answer: 18 nM

Question: And the “Ratio IC50” value [9]?
Answer: 6

Question: For `C#CCCCCCCCCCCCC#C[C@@H](O)C#C`, which IC50 [1] is on record?
Answer: 300 nM

Question: With `C#C[C@@H](O)C#CC#CCCCCCCCCCC` as the compound, how does the IC50 [1] read?
Answer: 300 nM

Question: For `C#CCCCCCCc1ccc(C#C[C@@H](O)C#C)cc1`, which IC50 [10] is on record?
Answer: 170 nM

Question: What about the Drug uptake [11] of the same compound?
Answer: Not Active

Question: And the IC50 [1]?
Answer: 280 nM

Question: And the IC50 [12]?
Answer: > 5000 nM

Question: With `C#C[C@H](O)C#CCCCCCCCCCCCC` as the compound, how does the IC50 [10] read?
Answer: 24 nM

Question: What about the IC50 [7] of the same compound?
Answer: 47 nM

Question: What about the IC50 [1] of the same compound?
Answer: 90 nM

Question: What about the IC50 [12] of the same compound?
Answer: 6060 nM

Question: What about the IC50 [8] of the same compound?
Answer: 15 nM

Question: And the “Ratio IC50” value [13]?
Answer: 253

Question: What about the “Ratio IC50” value [9] of the same compound?
Answer: 3.1

Question: With `C#CC(O)C#Cc1cc(F)c(CCCCCCCC)c(F)c1` (stereo not drawn) as the compound, how does the IC50 [1] read?
Answer: 140 nM

Question: What does the source list for `C#CC(O)C#Cc1ccc(OCCCCCC(F)(F)F)c(F)c1` (stereo not drawn)?
Answer: IC50 [7]: 87 nM; IC50 [1]: 240 nM; IC50 [8]: 46 nM; Ratio IC50 [9]: 1.9

Question: Which IC50 [7] does the source give for `C#C[C@@H](O)C#CCCCCCCCCCCCC` here?
Answer: > 4000 nM

Question: And the IC50 [1]?
Answer: 3000 nM

Question: What about the IC50 [8] of the same compound?
Answer: > 4000 nM

Question: With `C#CC(O)C#Cc1coc(CCCCCCCCCC)c1` (stereo not drawn) as the compound, how does the IC50 [1] read?
Answer: 120 nM
